# Laboratory results from ChEMBL document CHEMBL1759921, “N5-phosphonoacetyl-L-ornithine (PALO): a convenient synthesis and investigation of influence on regulation of amino acid biosynthetic genes in Saccharomyces cerevisiae” (Bioorg Med Chem Lett, 2011).
# Activity calls are given as the source filed them. No cut-off for these calls is given here.
# Tests used:
# Format in all cases: functional, organism-based
# Saccharomyces cerevisiae [1] = test: Increase in ARG5,6 mRNA level in Saccharomyces cerevisiae BY4741 at 15 uM by Northern blot analysis relative to control
# Procedure, shortened: (§1)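 BY4741 inoculated from a saturated culture (30 °C, YPD) into minimal medium with leucine, methionine, uracil and histidine. Treatments were added at inoculation: 15 µM PALO in 50 mM potassium phosphate pH 6.8, buffer alone (untreated), 1 mg/mL L-arginine, or both. Cells grown at 30 °C and harvested at mid-log (OD600 0.4–0.6). mRNA measured by quantitative northern blot, normalized to SCR1; mean of three replicates.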
# Saccharomyces cerevisiae [2] = test: Increase in CPA1 mRNA level in Saccharomyces cerevisiae BY4741 at 15 uM by Northern blot analysis relative to control; procedure, shortened: as §1
# Saccharomyces cerevisiae [3] = test: Increase in TRP5 mRNA level in Saccharomyces cerevisiae BY4741 at 15 uM by Northern blot analysis relative to control; procedure, shortened: as §1
# Saccharomyces cerevisiae [4] = test: Decrease in ARG5,6 mRNA level in Saccharomyces cerevisiae BY4741 at 15 uM by Northern blot analysis in presence of arginine relative to control; procedure, shortened: as §1
# Saccharomyces cerevisiae [5] = test: Decrease in CPA1 mRNA level in Saccharomyces cerevisiae BY4741 at 15 uM by Northern blot analysis in presence of arginine relative to control; procedure, shortened: as §1
# Saccharomyces cerevisiae [6] = test: Decrease in TRP5 mRNA level in Saccharomyces cerevisiae BY4741 at 15 uM by Northern blot analysis in presence of arginine relative to control; procedure, shortened: as §1
# Saccharomyces cerevisiae [7] = test: Increase in TAP-tagged ARG5,6 protein level in Saccharomyces cerevisiae YSC1178-7500224 at 15 uM by Western blotting analysis relative to control
# Procedure, shortened: (§2)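 TAP-tagged strains (BY4741 background, untagged BY4741 as control) were grown from a saturated culture in supplemented minimal medium. At inoculation they received 15 µM PALO in 50 mM potassium phosphate pH 6.8, buffer alone, 1 mg/mL L-arginine, or both. Cells grown at 30 °C and harvested at OD600 0.4–0.6. Extracts were western blotted with anti-TAP antibody, with Coomassie-stained duplicate gels as loading controls. Band intensity was quantified.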
# Saccharomyces cerevisiae [8] = test: Increase in TAP-tagged CPA1 protein level in Saccharomyces cerevisiae YSC1178-7502950 at 15 uM by Western blotting analysis relative to control; procedure, shortened: as §2
# Saccharomyces cerevisiae [9] = test: Increase in TAP-tagged TRP5 protein level in Saccharomyces cerevisiae YSC1178-7500415 at 15 uM by Western blotting analysis relative to control; procedure, shortened: as §2
# Saccharomyces cerevisiae [10] = test: Decrease in TAP-tagged ARG5,6 protein level in Saccharomyces cerevisiae YSC1178-7500224 at 15 uM by Western blotting analysis in presence of arginine relative to control; procedure, shortened: as §2
# Saccharomyces cerevisiae [11] = test: Decrease in TAP-tagged CPA1 protein level in Saccharomyces cerevisiae YSC1178-7502950 at 15 uM by Western blotting analysis in presence of arginine relative to control; procedure, shortened: as §2
# Saccharomyces cerevisiae [12] = test: Decrease in TAP-tagged TRP5 protein level in Saccharomyces cerevisiae YSC1178-7500415 at 15 uM by Western blotting analysis in presence of arginine relative to control; procedure, shortened: as §2
# Saccharomyces cerevisiae [13] = test: Effect on growth rate in Saccharomyces cerevisiae BY4741
# Procedure, shortened: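 Growth followed at 30 °C in nitrogen-limiting medium: 2% dextrose, 1 mM ammonium sulfate, 100 µM potassium phosphate pH 6.8, and 10 µg/mL each of leucine, methionine, uracil and histidine.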
# Saccharomyces cerevisiae [14] = test: Decrease in ARG5,6 mRNA level in Saccharomyces cerevisiae BY4741 at 1 mg/ml by Northern blot analysis relative to control; procedure, shortened: as §1
# Saccharomyces cerevisiae [15] = test: Decrease in CPA1 mRNA level in Saccharomyces cerevisiae BY4741 at 1 mg/ml by Northern blot analysis relative to control; procedure, shortened: as §1
# Saccharomyces cerevisiae [16] = test: Decrease in TRP5 mRNA level in Saccharomyces cerevisiae BY4741 at 1 mg/ml by Northern blot analysis relative to control; procedure, shortened: as §1
# Saccharomyces cerevisiae [17] = test: Decrease in TAP-tagged ARG5,6 protein level in Saccharomyces cerevisiae YSC1178-7500224 at 1 mg/ml by Western blotting analysis relative to control; procedure, shortened: as §2
# Saccharomyces cerevisiae [18] = test: Decrease in TAP-tagged CPA1 protein level in Saccharomyces cerevisiae YSC1178-7502950 at 1 mg/ml by Western blotting analysis relative to control; procedure, shortened: as §2
# Saccharomyces cerevisiae [19] = test: Decrease in TAP-tagged TRP5 protein level in Saccharomyces cerevisiae YSC1178-7500415 at 1 mg/ml by Western blotting analysis relative to control; procedure, shortened: as §2
Compound,Activity (Saccharomyces cerevisiae [1]),Activity (Saccharomyces cerevisiae [2]),Activity (Saccharomyces cerevisiae [3]),Activity (Saccharomyces cerevisiae [4]),Activity (Saccharomyces cerevisiae [5]),Activity (Saccharomyces cerevisiae [6]),Activity (Saccharomyces cerevisiae [7]),Activity (Saccharomyces cerevisiae [8]),Activity (Saccharomyces cerevisiae [9]),Activity (Saccharomyces cerevisiae [10]),Activity (Saccharomyces cerevisiae [11]),Activity (Saccharomyces cerevisiae [12]),Activity (Saccharomyces cerevisiae [13]),Activity (Saccharomyces cerevisiae [14]),Activity (Saccharomyces cerevisiae [15]),Activity (Saccharomyces cerevisiae [16]),Activity (Saccharomyces cerevisiae [17]),Activity (Saccharomyces cerevisiae [18]),Activity (Saccharomyces cerevisiae [19])
N[C@@H](CCCNC(=O)CP(=O)(O)O)C(=O)O,inactive,inactive,inactive,Active,Active,inactive,inactive,inactive,inactive,Active,Active,inactive,inactive,–,–,–,–,–,–
N=C(N)NCCC[C@H](N)C(=O)O,–,–,–,–,–,–,–,–,–,–,–,–,–,Active,Active,inactive,Active,Active,inactive
